Assays:
[1] = target: Dual specificity tyrosine-phosphorylation-regulated kinase 1A (Rattus norvegicus) (UniProt Q63470); test: Inhibition of rat DYRK1A kinase domain (1 to 499 residues) expressed in bacteria assessed as residual activity at 1 uM using KKISGRLSPIMTEQ as substrate in presence of [gamma-33P]ATP relative to control
How it was run: (§1)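 Buffer: 10 mM MgCl2, 1 mM EGTA, 1 mM DTT, 25 mM Tris-HCl pH 7.5, 50 μg/ml heparin, 0.15 mg/ml BSA.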

[2] = target: T1, Cyclin-dependent kinase 5/CDK5 activator 1 (Homo sapiens) (UniProt Q00535+Q15078); test: Inhibition of recombinant human CDK5/p25 expressed in bacteria assessed as residual activity at 1 uM using histone H1 as substrate in presence of [gamma-33P]ATP relative to control
T1 sequence (Q00535 whole entry): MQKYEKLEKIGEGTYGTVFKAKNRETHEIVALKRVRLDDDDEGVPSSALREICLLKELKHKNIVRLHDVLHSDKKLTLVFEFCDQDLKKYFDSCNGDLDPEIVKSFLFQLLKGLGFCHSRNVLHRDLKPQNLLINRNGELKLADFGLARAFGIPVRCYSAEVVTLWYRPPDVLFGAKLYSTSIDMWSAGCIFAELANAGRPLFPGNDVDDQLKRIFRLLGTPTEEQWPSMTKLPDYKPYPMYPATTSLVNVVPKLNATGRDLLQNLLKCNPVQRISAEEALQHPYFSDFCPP
T1 sequence (Q15078 99-307 partner limits assumed): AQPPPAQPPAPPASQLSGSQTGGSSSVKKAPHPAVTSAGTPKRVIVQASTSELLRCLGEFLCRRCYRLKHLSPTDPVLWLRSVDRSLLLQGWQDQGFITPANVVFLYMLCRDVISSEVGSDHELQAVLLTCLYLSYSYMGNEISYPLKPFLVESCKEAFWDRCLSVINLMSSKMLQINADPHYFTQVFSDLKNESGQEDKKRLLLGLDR
How it was run: (§2)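 Human recombinant CDK5/p25 (bacterially expressed) assayed with 0.8 μg/μl histone H1 as substrate and 15 μM [γ-33P]ATP. Residual activity versus DMSO controls, triplicate.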

[3] = target: Dual specificity protein kinase CLK1 (Mus musculus) (UniProt P22518); test: Inhibition of recombinant mouse CLK1 expressed in bacteria assessed as residual activity at 1 uM using GRSRSRSRSRSR as substrate in presence of [gamma-33P]ATP relative to control
Chain of Dual specificity protein kinase CLK1 (Mus musculus) (P22518 whole entry, looked up): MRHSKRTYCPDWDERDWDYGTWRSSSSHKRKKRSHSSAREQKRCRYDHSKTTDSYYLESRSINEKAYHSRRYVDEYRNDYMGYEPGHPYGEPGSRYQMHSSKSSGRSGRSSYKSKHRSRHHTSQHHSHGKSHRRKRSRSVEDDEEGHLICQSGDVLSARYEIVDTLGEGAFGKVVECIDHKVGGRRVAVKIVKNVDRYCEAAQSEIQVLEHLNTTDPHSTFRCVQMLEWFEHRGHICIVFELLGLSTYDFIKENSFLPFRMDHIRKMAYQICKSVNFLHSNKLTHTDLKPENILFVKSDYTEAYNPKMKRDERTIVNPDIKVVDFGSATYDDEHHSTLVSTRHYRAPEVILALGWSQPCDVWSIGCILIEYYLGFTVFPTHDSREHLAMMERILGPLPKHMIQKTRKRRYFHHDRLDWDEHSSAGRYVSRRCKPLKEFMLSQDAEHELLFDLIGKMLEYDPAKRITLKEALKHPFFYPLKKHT

[4] = species: Sus scrofa domesticus; test: Inhibition of porcine brain CK1delta/epsilon assessed as residual activity at 1 uM using RRKHAAIGSpAYSITA as substrate in presence of [gamma-33P]ATP relative to control; format: tissue-based
[5] = target: T2, Glycogen synthase kinase-3 (Sus scrofa) (UniProt B2LUN4+I6LNT8); test: Inhibition of porcine brain GSK-3alpha/beta assessed as residual activity at 1 uM using YRRAAVPPSPSLSRHSSPHQSpEDEEE as substrate in presence of [gamma-33P]ATP relative to control; format: tissue-based; conditions: Sus scrofa domesticus
How it was run: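 Affinity-purified porcine brain GSK-3α/β with 0.01 µg/µl GS-1 peptide (phosphoserine-primed) as substrate and 15 µM [γ-33P]ATP. Buffer was 25 mM Tris-HCl pH 7.5, 10 mM MgCl2, 1 mM EGTA, 1 mM DTT, 50 µg/ml heparin and 0.15 mg/ml BSA. Radioactive incorporation was compared with DMSO-dilution controls, in triplicate.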

[6] = target: T2, Glycogen synthase kinase-3 (Sus scrofa); test: Inhibition of porcine brain GSK-3alpha/beta assessed as residual activity at 10 uM using YRRAAVPPSPSLSRHSSPHQSpEDEEE as substrate in presence of [gamma-33P]ATP relative to control; format: tissue-based; conditions: Sus scrofa domesticus
[7] = target: T1, Cyclin-dependent kinase 5/CDK5 activator 1 (Homo sapiens); test: Inhibition of recombinant human CDK5/p25 expressed in bacteria assessed as residual activity at 10 uM using histone H1 as substrate in presence of [gamma-33P]ATP relative to control; how it was run: as §2
[8] = target: Dual specificity tyrosine-phosphorylation-regulated kinase 1A (Rattus norvegicus) (UniProt Q63470); test: Inhibition of rat DYRK1A kinase domain (1 to 499 residues) expressed in bacteria assessed as residual activity at 10 uM using KKISGRLSPIMTEQ as substrate in presence of [gamma-33P]ATP relative to control; how it was run: as §1
[9] = target: Dual specificity protein kinase CLK1 (Mus musculus) (UniProt P22518); test: Inhibition of recombinant mouse CLK1 expressed in bacteria assessed as residual activity at 10 uM using GRSRSRSRSRSR as substrate in presence of [gamma-33P]ATP relative to control
[10] = species: Sus scrofa domesticus; test: Inhibition of porcine brain CK1delta/epsilon assessed as residual activity at 10 uM using RRKHAAIGSpAYSITA as substrate in presence of [gamma-33P]ATP relative to control; format: tissue-based
[11] = system: MDA-MB-231; test: Antiproliferative activity against human MDA-MB-231 cells assessed as cell viability at 2 uM after 48 hrs by CellTiter96 AQueous assay relative to control; format: functional; conditions: read-out: Activity
How it was run: (§3)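 Cells grown in McCoy's 5a (HCT116), DMEM (SH-SY5Y, MDA-MB231, U-2 OS) or DMEM:F12 (hTERT-RPE1), each with 10% fetal calf serum, 2 mM L-glutamine, penicillin/streptomycin. Exposed to compound at 2 μM for 48 h; viability read by CellTiter96 AQueous per manufacturer, as % of DMSO-treated cells. Triplicate, mean ± SD; staurosporine as positive control.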

[12] = system: HCT-116; test: Antiproliferative activity against human HCT116 cells assessed as cell viability at 2 uM after 48 hrs by CellTiter96 AQueous assay relative to control; format: functional; conditions: read-out: Activity; how it was run: as §3
[13] = system: SH-SY5Y; test: Antiproliferative activity against human SH-SY5Y cells assessed as cell viability at 2 uM after 48 hrs by CellTiter96 AQueous assay relative to control; format: functional; conditions: read-out: Activity; how it was run: as §3
[14] = system: U2OS; test: Antiproliferative activity against human U2OS cells assessed as cell viability at 2 uM after 48 hrs by CellTiter96 AQueous assay relative to control; format: functional; conditions: read-out: Activity; how it was run: as §3
[15] = Antiproliferative activity against hTERT-RPE1 cells assessed as cell viability at 2 uM after 48 hrs by CellTiter96 AQueous assay relative to control; format: cell-based, TERT-RPE1; conditions: human, read-out: Activity; how it was run: as §3
[16] = target: Dual specificity protein kinase CLK1 (Mus musculus, UniProt P22518); test: Inhibition of recombinant mouse CLK1 expressed in bacteria using GRSRSRSRSRSR as substrate in presence of [gamma-33P]ATP
Chain of Dual specificity protein kinase CLK1 (P22518 whole entry): as the sequence (P22518 whole entry, looked up) above

Row | SMILES | Activity [1] [%] | Activity [2] [%] | Activity [3] [%] | Activity [4] [%] | Activity [5] [%] | Activity [6] [%] | Activity [7] [%] | Activity [8] [%] | Activity [9] [%] | Activity [10] [%] | viability at 2 µM [11] [%] | viability at 2 µM [12] [%] | viability at 2 µM [13] [%] | viability at 2 µM [14] [%] | viability at 48 h, 2 µM [15] [%] | IC50 [16] [nM]
1 | CN(C)CCCNc1ncc2cc3cnccc3c([N+](=O)[O-])c2n1 | 84 | 100 | 27 | 86 | 80 | 24 | 64 | 31 | 3 | 59 | – | – | – | – | – | –
2 | Nc1c2ccncc2cc2cnc(NCCN3CCCCC3)nc12 | 37 | 95 | 44 | 74 | 43 | 24 | 76 | 16 | 11 | 52 | – | – | – | – | – | –
3 | CCN(CC)CCCNc1ncc2cc3cnccc3c([N+](=O)[O-])c2n1 | 72 | 100 | 31 | 87 | 92 | 24 | 50 | 23 | 4 | 59 | – | – | – | – | – | –
4 | O=[N+]([O-])c1c2ccncc2cc2cnc(NCCN3CCCCC3)nc12 | 52 | 96 | 42 | 81 | 39 | 1 | 85 | 26 | 1 | 37 | – | – | – | – | – | –
5 | Nc1ncc2cc3cnccc3c(N)c2n1 | – | – | – | – | – | – | – | – | – | – | 43.4 | 1.3 | 0.9 | 0.4 | 0.2 | –
6 | CNc1ncc2cc3cnccc3c([N+](=O)[O-])c2n1 | 39 | 73 | 5 | 98 | 70 | 51 | 38 | 13 | 2 | 45 | 41 | 22 | 52 | 19.5 | 36 | 18
7 | O=[N+]([O-])c1c2ccncc2cc2cnc(NCCN3CCOCC3)nc12 | 73 | 100 | 36 | 93 | 88 | 43 | 69 | 20 | 5 | 75 | – | – | – | – | – | –
8 | O=[N+]([O-])c1c2ccncc2cc2cnc(NCCN3CCCC3)nc12 | 83 | 100 | 27 | 92 | 81 | 33 | 83 | 29 | 7 | 73 | – | – | – | – | – | –
9 | CN1CCN(CCNc2ncc3cc4cnccc4c([N+](=O)[O-])c3n2)CC1 | 32 | 84 | 32 | 63 | 69 | 22 | 77 | 6 | 0 | 38 | – | – | – | – | – | –
10 | CN(C)CCNc1ncc2cc3cnccc3c(N)c2n1 | 60 | 96 | 51 | 78 | 58 | 48 | 86 | 32 | 21 | 82 | – | – | – | – | – | –
11 | CN1CCN(CCCNc2ncc3cc4cnccc4c([N+](=O)[O-])c3n2)CC1 | 54 | 100 | 22 | 92 | 59 | 2 | 48 | 3 | 8 | 32 | 11.7 | 9.7 | 36 | 2.5 | 25.8 | 133
12 | O=[N+]([O-])c1c2ccncc2cc2cnc(-c3ccccc3)nc12 | 100 | 100 | 71 | 100 | 100 | 100 | 62 | 38 | 17 | 57 | – | – | – | – | – | –
13 | CN(C)CCNc1ncc2cc3cnccc3c([N+](=O)[O-])c2n1 | 89 | 100 | 22 | 100 | 70 | 21 | 52 | 17 | 5 | 36 | 9.4 | 13.3 | 42.7 | 3.3 | 29.2 | 62
14 | Nc1c2ccncc2cc2cnc(NCCCN3CCCCC3)nc12 | 26 | 100 | 30 | 76 | 51 | 30 | 62 | 4 | 4 | 48 | – | – | – | – | – | –
15 | Nc1c2ccncc2cc2cnc(NCCN3CCCC3)nc12 | 54 | 100 | 33 | 90 | 62 | 29 | 51 | 7 | 4 | 61 | – | – | – | – | – | –
16 | Nc1c2ccncc2cc2cnc(-c3ccccc3)nc12 | 80 | 92 | 68 | 62 | 85 | 40 | 65 | 41 | 32 | 51 | – | – | – | – | – | –
17 | O=[N+]([O-])c1c2ccncc2cc2cnc(NCCCN3CCCCC3)nc12 | 56 | 100 | 16 | 100 | 76 | 24 | 53 | 6 | 7 | 34 | – | – | – | – | – | 125
18 | CCN(CC)CCNc1ncc2cc3cnccc3c(N)c2n1 | 49 | 97 | 31 | 91 | 73 | 34 | 40 | 6 | 3 | 60 | – | – | – | – | – | –
19 | CCN(CC)CCNc1ncc2cc3cnccc3c([N+](=O)[O-])c2n1 | 88 | 100 | 46 | 91 | 74 | 26 | 79 | 47 | 8 | 78 | – | – | – | – | – | –
20 | O=[N+]([O-])c1c2ccncc2cc2cnc(NCCCN3CCCC3)nc12 | 87 | 100 | 37 | 100 | 78 | 24 | 50 | 6 | 5 | 37 | – | – | – | – | – | –
21 | CN[C@@H]1C[C@H]2O[C@@](C)([C@@H]1OC)n1c3ccccc3c3c4c(c5c6ccccc6n2c5c31)C(=O)NC4 [STAUROSPORINE] | – | – | – | – | – | – | – | – | – | – | 3.9 | 27 | 9.4 | 0.4 | 9.1 | –
